ChEMBL document CHEMBL4257553, “Novel organophosphorus aminopyrimidines as unique structural DNA-targeting membrane active inhibitors towards drug-resistant methicillin-resistant Staphylococcus aureus” (Medchemcomm, 2018)
≈ marks a conversion by molar mass, not a printed value.

How the values were obtained:
Assay type in all cases: functional
Staphylococcus aureus [1] = test: Antibacterial activity against methicillin resistant Staphylococcus aureus after 24 hrs by microbroth dilution method
Procedure, shortened: (§1)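 Tested by CLSI-standard broth microdilution against a panel of eleven bacterial strains, Gram-positive and Gram-negative, including MRSA.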

Staphylococcus aureus [2] = test: Antibacterial activity against Staphylococcus aureus ATCC 25923 after 24 hrs by microbroth dilution method; details: ATCC 25923, 24 h; procedure, shortened: as §1
Escherichia coli [3] = test: Antibacterial activity against Escherichia coli after 24 hrs by microbroth dilution method; procedure, shortened: as §1
Pseudomonas aeruginosa [4] = test: Antibacterial activity against Pseudomonas aeruginosa ATCC 27853 after 24 hrs by microbroth dilution method; details: ATCC 27853, 24 h; procedure, shortened: as §1
Aspergillus fumigatus [5] = test: Antifungal activity against Aspergillus fumigatus after 24 hrs by microbroth dilution method
Escherichia coli [6] = test: Antibacterial activity against Escherichia coli ATCC 25922 after 24 hrs by microbroth dilution method; details: ATCC 25922, 24 h; procedure, shortened: as §1
Acinetobacter baumannii = test: Antibacterial activity against Acinetobacter baumannii after 24 hrs by microbroth dilution method; procedure, shortened: as §1
Klebsiella pneumoniae = test: Antibacterial activity against Klebsiella pneumoniae after 24 hrs by microbroth dilution method; procedure, shortened: as §1
Enterococcus faecalis = test: Antibacterial activity against Enterococcus faecalis after 24 hrs by microbroth dilution method; procedure, shortened: as §1
Aspergillus fumigatus [7] = test: Potency index, ratio of fluconazole MIC to compound MIC for antifungal activity against Aspergillus fumigatus
Pseudomonas aeruginosa [8] = test: Antibacterial activity against Pseudomonas aeruginosa after 24 hrs by microbroth dilution method; procedure, shortened: as §1
Staphylococcus aureus [9] = test: Antibacterial activity against Staphylococcus aureus after 24 hrs by microbroth dilution method; procedure, shortened: as §1
Staphylococcus aureus [10] = test: Antibacterial activity against Staphylococcus aureus ATCC 29213 after 24 hrs by microbroth dilution method; details: ATCC 29213, 24 h; procedure, shortened: as §1

SMILES | MIC (Staphylococcus aureus [1]) [µg/mL] | MIC (Staphylococcus aureus [2]) [µg/mL] | MIC (Escherichia coli [3]) [µg/mL] | MIC (Pseudomonas aeruginosa [4]) [µg/mL] | MIC (Aspergillus fumigatus [5]) [µg/mL] | MIC (Escherichia coli [6]) [µg/mL] | MIC (Acinetobacter baumannii) [µg/mL] | MIC (Klebsiella pneumoniae) [µg/mL] | MIC (Enterococcus faecalis) [µg/mL] | Ratio (Aspergillus fumigatus [7]) | MIC (Pseudomonas aeruginosa [8]) [µg/mL] | MIC (Staphylococcus aureus [9]) [µg/mL] | MIC (Staphylococcus aureus [10]) [µg/mL]
CCOP(=O)(OCC)C(Nc1ncccn1)c1ccc(OC)cc1 (stereo not drawn) | 256 (≈ 729 µM) | 64 (≈ 182 µM) | 256 (≈ 729 µM) | 4 (≈ 11.4 µM) | > 16 | 256 (≈ 729 µM) | 128 (≈ 364 µM) | 256 (≈ 729 µM) | 64 (≈ 182 µM) | 16 | 128 (≈ 364 µM) | 256 (≈ 729 µM) | 256 (≈ 729 µM)
C#CCn1c(CCCC)nc(Cl)c1C(Nc1ncccn1)P(=O)(OCC)OCC (stereo not drawn) | 128 (≈ 291 µM) | 32 (≈ 72.7 µM) | 256 (≈ 582 µM) | 256 (≈ 582 µM) | > 16 | 128 (≈ 291 µM) | 128 (≈ 291 µM) | 256 (≈ 582 µM) | 256 (≈ 582 µM) | 16 | 256 (≈ 582 µM) | 64 (≈ 145 µM) | 256 (≈ 582 µM)
OC(Cn1cncn1)(Cn1cncn1)c1ccc(F)cc1F [FLUCONAZOLE] |  |  |  |  | > 16 |  |  |  |  |  |  |  | 
Cc1ccc(C(Nc2ncccn2)P(=O)(O)O)cc1 (stereo not drawn) | 256 (≈ 917 µM) | 128 (≈ 458 µM) | 128 (≈ 458 µM) | 256 (≈ 917 µM) | > 16 | 256 (≈ 917 µM) | 256 (≈ 917 µM) | 128 (≈ 458 µM) | 256 (≈ 917 µM) | 16 | 128 (≈ 458 µM) | 256 (≈ 917 µM) | 256 (≈ 917 µM)
CCCCc1nc(Cl)c(C(Nc2ncccn2)P(=O)(OCC)OCC)n1CCC (stereo not drawn) | 8 (≈ 18 µM) | 64 (≈ 144 µM) | 256 (≈ 577 µM) | 128 (≈ 288 µM) | > 16 | 128 (≈ 288 µM) | 64 (≈ 144 µM) | 64 (≈ 144 µM) | 128 (≈ 288 µM) | 16 | 128 (≈ 288 µM) | 256 (≈ 577 µM) | 128 (≈ 288 µM)
